ChEMBL document CHEMBL1154611 (J Med Chem, 2009)
Values after ≈ are worked out from the molar mass of the structure shown. Active and inactive are the calls of the source. The rule behind the calls is not given here.

Assays:
Streptococcus pneumoniae [1] = assay: Antibacterial activity against erythromycin-sensitive Streptococcus pneumoniae ATCC 6301; assay type: functional
Procedure, shortened: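 MIC, the minimal growth inhibitory concentration, was determined in routine screening against the highly erythromycin-sensitive strain Streptococcus pneumoniae ATCC6301.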

Motilin receptor = Motilin receptor (Oryctolagus cuniculus, UniProt A5A4K8); assay: Agonist activity at motilin receptor in rabbit smooth muscle assessed as maximal possible tissue contraction; assay type: functional
Procedure, shortened: (§1)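 Rabbit smooth muscle contractility assay. EC50 is the concentration giving 50% of the maximal possible contraction. Tachyphylaxis is the % contractile response to an EC90 drug concentration after three cycles of administration and washout.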

[2] = target: Motilin receptor (Oryctolagus cuniculus) (UniProt A5A4K8); assay: Agonist activity at motilin receptor in rabbit smooth muscle assessed as tachyphylaxis at EC90 concentration after 4th dose; assay type: functional; procedure, shortened: as §1
hERG (KCNH2) [3] = target: T1, hERG (KCNH2) (Homo sapiens, UniProt Q12809); assay: Inhibition of human ERG expressed in HEK cells at 300 uM; assay type: cell-based, HEK293; conditions: HEK cells expressing human ERG
hERG (KCNH2) [4] = target: T1, hERG (KCNH2); assay: Inhibition of human ERG expressed in HEK cells at 30 uM; assay type: cell-based, HEK293; conditions: HEK cells expressing human ERG
Clostridioides difficile = assay: Antimicrobial activity against Clostridium difficile; assay type: functional, organism-based
Procedure, shortened: (§2)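 MIC was determined across a panel of about 200 clinical isolates from a variety of specimens held in a university clinical microbiology collection, with about 10 isolates per species. The panel covers gut flora and organisms commonly known to develop antibiotic resistance.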

Klebsiella pneumoniae = assay: Antimicrobial activity against Klebsiella pneumoniae; assay type: functional, organism-based; procedure, shortened: as §2
Streptococcus pneumoniae [5] = assay: Antimicrobial activity against Streptococcus pneumoniae; assay type: functional, organism-based; procedure, shortened: as §2
Cutibacterium acnes = assay: Antimicrobial activity against Propionibacterium acnes; assay type: functional, organism-based
Lactobacillus sp. = assay: Antimicrobial activity against Lactobacillus sp.; assay type: functional, organism-based; procedure, shortened: as §2
Staphylococcus aureus = assay: Antimicrobial activity against Staphylococcus aureus; assay type: functional, organism-based; procedure, shortened: as §2
Enterococcus faecalis = assay: Antimicrobial activity against Enterococcus faecalis; assay type: functional, organism-based; procedure, shortened: as §2
Corynebacterium sp. = assay: Antimicrobial activity against Corynebacterium sp.; assay type: functional, organism-based; procedure, shortened: as §2
Proteus mirabilis = assay: Antimicrobial activity against Proteus mirabilis; assay type: functional, organism-based; procedure, shortened: as §2
Corynebacterium jeikeium = assay: Antimicrobial activity against Corynebacterium jeikeium; assay type: functional, organism-based; procedure, shortened: as §2
Haemophilus influenzae = assay: Antimicrobial activity against Haemophilus influenzae; assay type: functional, organism-based; procedure, shortened: as §2
Staphylococcus = assay: Antimicrobial activity against Staphylococcus coagulase; assay type: functional, organism-based; procedure, shortened: as §2
Streptococcus equinus = assay: Antimicrobial activity against Streptococcus bovis; assay type: functional, organism-based; procedure, shortened: as §2
Clostridium perfringens = assay: Antimicrobial activity against Clostridium perfringens; assay type: functional, organism-based
Procedure, shortened: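 MIC determined across a panel of about 200 clinical strains that represent gut flora and species known to develop antibiotic resistance. The panel included about 10 Clostridium perfringens isolates, taken from a variety of clinical specimens and held in the University of Rochester Medical Center clinical microbiology collection.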

Streptococcus pyogenes = assay: Antimicrobial activity against Streptococcus pyogenes; assay type: functional, organism-based; procedure, shortened: as §2
Moraxella catarrhalis = assay: Antimicrobial activity against Moraxella catarrhalis; assay type: functional, organism-based; procedure, shortened: as §2
Micrococcus luteus = assay: Antimicrobial activity against Micrococcus luteus; assay type: functional, organism-based; procedure, shortened: as §2
Enterococcus faecium = assay: Antimicrobial activity against Enterococcus faecium; assay type: functional, organism-based; procedure, shortened: as §2
Escherichia coli = assay: Antimicrobial activity against Escherichia coli; assay type: functional, organism-based; procedure, shortened: as §2
Bacteroides fragilis = assay: Antimicrobial activity against Bacteroides fragilis; assay type: functional, organism-based; procedure, shortened: as §2
[6] = Ratio of IC50 for human ERG to EC50 for rabbit motilin receptor agonism; assay type: functional
Procedure, shortened: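 The motilin EC50 came from the rabbit smooth muscle contraction assay, and the ratio of the two served as a cardiovascular safety predictor.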

[7] = target: Voltage-gated inwardly rectifying potassium channel KCNH2 (Homo sapiens, UniProt Q12809); assay: Inhibition of human ERG expressed in HEK cells; assay type: cell-based, HEK293
Voltage-gated inwardly rectifying potassium channel KCNH2, sequence (Q12809 whole entry): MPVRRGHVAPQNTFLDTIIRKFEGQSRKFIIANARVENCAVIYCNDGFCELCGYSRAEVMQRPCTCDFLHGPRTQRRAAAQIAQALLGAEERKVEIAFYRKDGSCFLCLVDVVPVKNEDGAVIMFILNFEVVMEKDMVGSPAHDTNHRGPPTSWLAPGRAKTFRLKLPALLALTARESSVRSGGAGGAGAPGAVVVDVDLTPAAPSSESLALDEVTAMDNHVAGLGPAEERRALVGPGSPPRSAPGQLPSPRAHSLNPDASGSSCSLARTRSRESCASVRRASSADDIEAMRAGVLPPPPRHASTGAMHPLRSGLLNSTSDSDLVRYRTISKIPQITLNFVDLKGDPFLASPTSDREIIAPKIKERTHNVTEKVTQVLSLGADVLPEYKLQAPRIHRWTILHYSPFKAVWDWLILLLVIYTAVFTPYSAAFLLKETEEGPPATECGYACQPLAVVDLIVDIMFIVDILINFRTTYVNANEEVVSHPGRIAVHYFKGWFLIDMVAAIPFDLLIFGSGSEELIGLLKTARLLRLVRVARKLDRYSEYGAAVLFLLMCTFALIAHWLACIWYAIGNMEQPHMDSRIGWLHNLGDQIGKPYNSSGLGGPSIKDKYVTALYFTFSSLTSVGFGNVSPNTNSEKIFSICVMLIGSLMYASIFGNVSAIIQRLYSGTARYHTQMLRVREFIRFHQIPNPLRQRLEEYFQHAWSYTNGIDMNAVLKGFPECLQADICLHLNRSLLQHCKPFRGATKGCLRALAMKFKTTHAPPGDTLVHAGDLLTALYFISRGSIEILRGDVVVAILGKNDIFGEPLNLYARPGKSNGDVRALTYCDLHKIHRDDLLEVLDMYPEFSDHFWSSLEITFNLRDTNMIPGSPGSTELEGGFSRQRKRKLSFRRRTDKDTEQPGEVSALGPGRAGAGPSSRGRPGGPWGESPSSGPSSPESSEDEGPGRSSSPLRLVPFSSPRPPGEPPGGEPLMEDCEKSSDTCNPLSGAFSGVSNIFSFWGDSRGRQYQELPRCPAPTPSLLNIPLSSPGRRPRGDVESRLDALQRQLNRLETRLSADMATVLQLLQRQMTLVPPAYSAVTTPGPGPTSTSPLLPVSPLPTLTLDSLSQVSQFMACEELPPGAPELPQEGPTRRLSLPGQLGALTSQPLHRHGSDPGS

Motilin receptor, sequence (A5A4K8 whole entry): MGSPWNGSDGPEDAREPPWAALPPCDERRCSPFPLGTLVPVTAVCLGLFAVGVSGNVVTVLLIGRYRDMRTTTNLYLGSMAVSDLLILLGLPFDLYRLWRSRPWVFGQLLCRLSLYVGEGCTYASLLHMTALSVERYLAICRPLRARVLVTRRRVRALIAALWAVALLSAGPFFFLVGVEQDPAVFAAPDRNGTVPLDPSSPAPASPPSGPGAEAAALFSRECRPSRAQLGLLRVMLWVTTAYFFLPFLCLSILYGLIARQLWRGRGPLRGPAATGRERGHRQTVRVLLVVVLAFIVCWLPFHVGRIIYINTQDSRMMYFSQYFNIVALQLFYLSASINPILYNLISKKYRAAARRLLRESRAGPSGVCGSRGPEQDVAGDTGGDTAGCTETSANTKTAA
Motilin receptor (Oryctolagus cuniculus), sequence (A5A4K8 as listed by the source): as the sequence (A5A4K8 whole entry) above
T1 sequence (Q12809 whole entry): as the sequence (Q12809 whole entry) above

SMILES | MIC (Streptococcus pneumoniae [1]) [µg/mL] | EC50 (Motilin receptor) [nM] | Activity [2] [%] | inhibition at 300 µM (hERG (KCNH2) [3]) [%] | inhibition at 30 µM (hERG (KCNH2) [4]) [%] | other results
CC[C@H]1OC(=O)[C@H](C)[C@@H](O[C@H]2C[C@@](C)(OC)[C@@H](O)[C@H](C)O2)[C@H](C)[C@@H](O[C@@H]2O[C@H](C)C[C@H](N(C)C)[C@H]2O)[C@](C)(O)C[C@@H](C)C(=O)[C@H](C)[C@@H](O)[C@]1(C)O [ERYTHROMYCIN] | 0.0025 (≈ 0.00341 µM) | 1200 | 97 |  |  | 
CCNC(=O)CO[C@@H]1[C@H](C)[C@@H](O)[C@](C)(O)[C@@H](CC)OC(=O)[C@H](C)[C@@H](O[C@H]2C[C@@](C)(OC)[C@@H](O)[C@H](C)O2)[C@H](C)[C@@H](O[C@@H]2O[C@H](C)C[C@H](N(C)C(C)C)[C@H]2O)[C@](C)(O)C[C@H]1C | > 128 | 67 | 89 | 75 | 24 | 
CC[C@H]1OC(=O)[C@H](C)[C@@H](O[C@H]2C[C@@](C)(OC)[C@@H](O)[C@H](C)O2)[C@H](C)[C@@H](O[C@@H]2O[C@H](C)C[C@H](N(C)C(C)C)[C@H]2O)[C@](C)(O)C[C@@H](C)[C@H](OCC(=O)N(C)C)[C@H](C)[C@@H](O)[C@]1(C)O |  | 660 | 95 | 29 | 8 | 
CC[C@H]1OC(=O)[C@H](C)[C@@H](O[C@H]2C[C@@](C)(OC)[C@@H](O)[C@H](C)O2)[C@H](C)[C@@H](O[C@@H]2O[C@H](C)C[C@H](N(C)C(C)C)[C@H]2O)[C@](C)(O)C[C@@H](C)[C@H](OCC(=O)NCCO)[C@H](C)[C@@H](O)[C@]1(C)O | 128 (≈ 148 µM) | 120 | 87 | 68 | 29 | 
CC[C@H]1OC(=O)[C@H](C)[C@@H](O[C@H]2C[C@@](C)(OC)[C@@H](O)[C@H](C)O2)[C@H](C)[C@@H](O[C@@H]2O[C@H](C)C[C@H](N(C)C(C)C)[C@H]2O)[C@](C)(O)C[C@@H](C)[C@H](OCC(=O)Nc2ccncn2)[C@H](C)[C@@H](O)[C@]1(C)O |  | 25 | 63 | 60 | 16 | 
CC[C@H]1OC(=O)[C@H](C)[C@@H](O[C@H]2C[C@@](C)(OC)[C@@H](O)[C@H](C)O2)[C@H](C)[C@@H](O[C@@H]2O[C@H](C)C[C@H](N(C)C(C)C)[C@H]2O)[C@](C)(O)C[C@@H](C)[C@H](OCCCC(=O)NC)[C@H](C)[C@@H](O)[C@]1(C)O | 128 (≈ 148 µM) | 84 | 79 | 56 | 13 | 
CC[C@H]1OC(=O)[C@H](C)[C@@H](O[C@H]2C[C@@](C)(OC)[C@@H](O)[C@H](C)O2)[C@H](C)[C@@H](O[C@@H]2O[C@H](C)C[C@H](N(C)C(C)C)[C@H]2O)[C@](C)(O)C[C@@H](C)[C@H](OCC(=O)NC2CCC2)[C@H](C)[C@@H](O)[C@]1(C)O | 128 (≈ 146 µM) | 28 | 75 | 100 | 64 | 
CC[C@H]1OC(=O)[C@H](C)[C@@H](O[C@H]2C[C@@](C)(OC)[C@@H](O)[C@H](C)O2)[C@H](C)[C@@H](O[C@@H]2O[C@H](C)C[C@H](N(C)C(C)C)[C@H]2O)[C@](C)(O)C[C@@H](C)[C@H](OCC(N)=O)[C@H](C)[C@@H](O)[C@]1(C)O | > 128 | 52 | 92 | 51 | 10 | 
CC[C@H]1OC(=O)[C@H](C)[C@@H](O[C@H]2C[C@@](C)(OC)[C@@H](O)[C@H](C)O2)[C@H](C)[C@@H](O[C@@H]2O[C@H](C)C[C@H](N(C)C(C)C)[C@H]2O)[C@](C)(O)C[C@@H](C)[C@H](OCC(=O)NC2CCOCC2)[C@H](C)[C@@H](O)[C@]1(C)O | > 128 | 120 | 88 | 67 | 23 | 
CC[C@H]1OC(=O)[C@H](C)[C@@H](O[C@H]2C[C@@](C)(OC)[C@@H](O)[C@H](C)O2)[C@H](C)[C@@H](O[C@@H]2O[C@H](C)C[C@H](N(C)C(C)C)[C@H]2O)[C@](C)(O)C[C@@H](C)[C@H](OCC(=O)NC)[C@H](C)[C@@H](O)[C@]1(C)O | > 128 | 58 | 89 |  |  | Activity (Clostridioides difficile): inactive; Activity (Klebsiella pneumoniae): inactive; Activity (Streptococcus pneumoniae [5]): inactive; Activity (Cutibacterium acnes): inactive; Activity (Lactobacillus sp.): inactive; Activity (Staphylococcus aureus): inactive; Activity (Enterococcus faecalis): inactive; Activity (Corynebacterium sp.): inactive; Activity (Proteus mirabilis): inactive; Activity (Corynebacterium jeikeium): inactive; Activity (Haemophilus influenzae): inactive; Activity (Staphylococcus): inactive; Activity (Streptococcus equinus): inactive; Activity (Clostridium perfringens): inactive; Activity (Streptococcus pyogenes): inactive; Activity (Moraxella catarrhalis): inactive; Activity (Micrococcus luteus): inactive; Activity (Enterococcus faecium): inactive; Activity (Escherichia coli): inactive; Activity (Bacteroides fragilis): inactive
CC[C@H]1OC(=O)[C@H](C)[C@@H](O[C@H]2C[C@@](C)(OC)CC(C)O2)[C@H](C)[C@@H](O[C@@H]2O[C@H](C)C[C@H](N(C)CC)[C@H]2O)C2(C)CC(C)=C(O2)[C@H](C)[C@@H](O)[C@H]1C (single isomer, unassigned) | 64 (≈ 91.7 µM) | 7 | 22 | 100 |  | 
CC[C@H]1OC(=O)[C@H](C)[C@@H](O[C@H]2C[C@@](C)(OC)[C@@H](O)[C@H](C)O2)[C@H](C)[C@@H](O[C@@H]2O[C@H](C)C[C@H](N(C)C(C)C)[C@H]2O)[C@](C)(O)C[C@@H](C)[C@H](OCC(=O)NC)[C@H](C)[C@@H](O)[C@H]1C |  | 90 | 86 | 67 | 21 | 
CC[C@H]1OC(=O)[C@H](C)[C@@H](O[C@H]2C[C@@](C)(OC)[C@@H](O)[C@H](C)O2)[C@H](C)[C@@H](O[C@@H]2O[C@H](C)C[C@H](N(C)C(C)C)[C@H]2O)[C@](C)(O)C[C@@H](C)[C@H](O)[C@H](C)[C@@H](O)[C@]1(C)O [3 9-DIHYDRO-N-DESMETHYL-N-ISOPROPYLERYTHROMYCIN A] | 32 (≈ 41.9 µM) | 260 | 85 | 100 | 80 | Ratio IC50/EC50 [6]: 38; IC50 [7]: 10000 nM
CC[C@H]1OC(=O)[C@H](C)[C@@H](O[C@H]2C[C@@](C)(OC)[C@@H](O)[C@H](C)O2)[C@H](C)[C@@H](O[C@@H]2O[C@H](C)C[C@H](N(C)C(C)C)[C@H]2O)[C@](C)(O)C[C@@H](C)[C@H](OCC(=O)NC2CC2)[C@H](C)[C@@H](O)[C@]1(C)O | 128 (≈ 149 µM) | 31 | 82 | 60 | 23 | 
CC[C@H]1OC(=O)[C@H](C)[C@@H](O[C@H]2C[C@@](C)(OC)[C@@H](O)[C@H](C)O2)[C@H](C)[C@@H](O[C@@H]2O[C@H](C)C[C@H](N(C)C(C)C)[C@H]2O)[C@](C)(O)C[C@@H](C)[C@H](OCC(=O)Nc2cnccn2)[C@H](C)[C@@H](O)[C@]1(C)O | 128 (≈ 142 µM) | 69 |  | 88 | 40 | 
